FLuc act counter – FLuc activators, initial screening, artefact control for FLuc-dependent activation tests, biochemical, ATPlite luminescence; activation factor at 10 µM; AID 1027, 2008; 200,000 tested, under 10 active; ATPlite luciferase biochemical, 10 min; 0 = ATP-free wells, 1 = DMSO control;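 active = luciferase activation factor, scaled between plate controls, of at least 2 with compound at 10 µM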
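Material: Luciferase/luciferin reagent mix | Doses: Test compounds dosed from 2 mM stocks in 100% DMSO | Timing: 10 min incubation after luciferase reagent addition, room temperature | Measured by: Luminescence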
Redox H2O2 prof – compounds producing H2O2 with reducing agent – biochemical, NIH compound library profiling, artefact control for MLSCN library redox annotation, primary screen. DTT-dependent redox cycling H2O2, phenol red/HRP absorbance; 100% = 100 µM peroxide control, 0% = buffer. activation, % at 10 µM. actives 0.03% (n = 200,000). AID 878, 2007;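 active = activation of at least 50% relative to the plate's high and low controls in the primary single-dose screen; inactive = activation below 50%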;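 also: compound incubated with DTT at 0.8 mM final as the reducing agent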
ABCG2 inh – ABCG2 efflux pump inhibitors, primary screen, multiplex with ABCB1, IgMXP3 cells, flow cytometry. Broad substrate specificity ATP-binding cassette transporter ABCG2 (Homo sapiens), Q9UNQ0. JC-1 efflux. inhibition, % at 6.6 µM. actives 0.1% (n = 190,000). AID 1325, 2008;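 active = inhibition above 80%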
Target sequence (Q9UNQ0 whole entry, looked up): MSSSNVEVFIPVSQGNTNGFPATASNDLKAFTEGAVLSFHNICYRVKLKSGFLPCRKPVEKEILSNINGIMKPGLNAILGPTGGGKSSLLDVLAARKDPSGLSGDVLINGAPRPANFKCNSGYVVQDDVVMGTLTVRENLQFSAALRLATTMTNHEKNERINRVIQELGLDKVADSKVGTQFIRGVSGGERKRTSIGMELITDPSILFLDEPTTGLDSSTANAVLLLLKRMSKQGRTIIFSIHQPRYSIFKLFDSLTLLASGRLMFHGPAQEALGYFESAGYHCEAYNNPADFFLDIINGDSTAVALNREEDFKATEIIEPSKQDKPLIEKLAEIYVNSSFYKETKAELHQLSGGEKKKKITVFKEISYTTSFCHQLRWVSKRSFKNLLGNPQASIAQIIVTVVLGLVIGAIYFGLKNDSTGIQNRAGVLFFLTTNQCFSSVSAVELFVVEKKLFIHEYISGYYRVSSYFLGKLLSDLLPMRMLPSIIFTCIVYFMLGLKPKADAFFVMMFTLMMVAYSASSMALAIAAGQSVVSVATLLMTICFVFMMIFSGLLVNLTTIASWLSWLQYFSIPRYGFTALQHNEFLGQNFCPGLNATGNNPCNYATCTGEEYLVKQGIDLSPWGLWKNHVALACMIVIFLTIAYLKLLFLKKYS
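Read-out basis: Efflux inhibition in percent versus controls | Test system: ABCG2 IgMXP3 and barcoded ABCB1 CCRF-Adr cell mix | Quantity: 3 million cells/mL in well | Schedule: 10 min at 25 °C | Control set: Nicardipine as high control, DMSO as low control | Reagent: JC-1 as fluorescent efflux pump substrate | Signal: Flow cytometry of retained JC-1 fluorescence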
FLuc inh counter – firefly luciferase enzyme inhibitors, primary screen, artefact control for luciferase-based inhibitor screens, biochemical, luminescence, ATPLite; 10 min; inhibition, % at 10 µM; actives 1.5% (n = 200,000); AID 1006, 2008;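 active = inhibition above about 50% when tested at 10 µM, limit read from the data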
ABCB1 inh – ABCB1 efflux pump inhibitors, primary screen, cell-based, multiplex, flow cytometry, ABCG2 counter-screen. actives 0.067% (n = 190,000). CCRF-Adr cells, JC-1 efflux. ATP-dependent translocase ABCB1 (Homo sapiens), P08183. inhibition, % at 6.6 µM; in the data active = inhibition above about 40%;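 also: higher value means more JC-1 retained so stronger ABCB1 efflux block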
Measles CPE – compounds protecting cells from measles virus cytopathic effect, primary screen, measles RdRp inhibitor project, single point, MLSMR library, absorbance; Measles virus-infected cells, CPE protection; protection (pct of control), % at 4 µM; actives 1.5% (n = 140,000); in the data active = protection mostly above about 24%, no sharp cut-off; inactive = mostly below about 26%
ABCB1 single pt – ABCB1 efflux pump inhibitors, confirmation, cell-based, single point, ABCG2 counter-screen | actives 7% (n = 270) | shares compounds with ABCG2 inh | CCRF-Adr cells, JC-1 efflux, flow cytometry | inhibition, % at 6.6 µM;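 active = inhibition of pump activity above 50%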
ABCG2 confirm – ABCG2 efflux pump inhibitors, confirmation, single point, IgMXP3 cells, ABCB1 counter-screen paired. actives 6% (n = 270). shares compounds with ABCG2 inh. JC-1 efflux, flow cytometry. inhibition, % at 6.6 µM;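 active = inhibition above 50%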
IgMXP3 fluor – compound autofluorescence in ABCG2-expressing IgMXP3 cells, confirmation, artefact control for ABC transporter inhibitor project, cell-based, 488/530 nm, flow cytometry | shares compounds with ABCG2 inh | compound autofluorescence 488/530 nm; active compounds read high | fluorescence at 6.6 µM | actives 30% (n = 270);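 active = fluorescence in ABCG2-expressing cells above the plate's control-well mean plus 3 SD, cut at about 15 in these data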
CCRF-Adr fluor – compound autofluorescence in ABCB1-expressing CCRF-Adr cells, confirmation, artefact control for ABC transporter inhibitor project, cell-based, 488/530 nm, flow cytometry | actives 30% (n = 270) | compound autofluorescence 488/530 nm; active compounds read high | fluorescence at 6.6 µM | shares compounds with ABCG2 inh;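 active = fluorescence beyond the plate control mean plus 3 SD, with a fluorescence-to-maximum score over 2, cut at about 25 in these data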
Of the large screens only hits and unclear results are named; the others gave an inactive call (follow-up assays come after a bar, where shown). Only some compounds are listed: those with a hit (about 2.7% of all), similar ones and a draw of the others.

CCOC(=O)c1ccc(NC(=O)CSc2nnc(NC(=O)c3ccc(S(=O)(=O)N4CCOCC4)cc3)s2)cc1	none
COC(=O)[C@@H]1CC[C@H](C)[C@@H](c2ccc(C)cc2)N1C(=O)c1ccc(/C=N/O[C@@H](C)c2cn([C@H](CO)Cc3ccccc3)nn2)cc1	ABCB1 inh 42 | ABCB1 single pt inactive | ABCG2 confirm inactive | IgMXP3 fluor inactive | CCRF-Adr fluor inactive
CN(C)c1ccc(P(=O)(Nc2cccc(C(F)(F)F)c2)N2CCOCC2)c(NC(=O)c2cccs2)c1 (configuration not stated)	ABCB1 inh 51 | ABCB1 single pt 75 | ABCG2 confirm inactive | IgMXP3 fluor inactive | CCRF-Adr fluor inactive
Cc1ccccc1C(=O)Nc1ccc(Cl)cn1	none
Cc1ccc(C(=O)N/N=c2\sc3ccccc3n2C)cc1	none
Cc1cc(C)nc(Oc2ccc([N+](=O)[O-])cc2)n1	none (no result: Measles CPE)
CCC(=O)Nc1ccc(NC(=O)CSc2nnnn2-c2cccnc2)cc1C	none
O=C1S/C(=C/c2ccc(N3CCOCC3)o2)C(=O)N1Cc1c(F)cccc1Cl	ABCG2 inh 136 | ABCB1 single pt inactive | ABCG2 confirm inactive | IgMXP3 fluor 248 | CCRF-Adr fluor 49
Cn1c(CCCOc2ccc(Cl)cc2Cl)nnc1SCC(=O)Nc1cccc(F)c1	ABCG2 inh 111 | ABCB1 single pt inactive | ABCG2 confirm inactive | IgMXP3 fluor inactive | CCRF-Adr fluor inactive
CCSC1=NC2(CCCCC2)Nc2sc3c(c21)CCCC3	none
CN(C)c1ccc(/C=C2\SC(=S)N(Nc3ncc(C(F)(F)F)cc3Cl)C2=O)cc1	ABCG2 inh active, ABCB1 inh 187 | ABCB1 single pt inactive | ABCG2 confirm inactive | IgMXP3 fluor 228 | CCRF-Adr fluor 391
Cc1ccc(NC(=O)COC(=O)c2ccc(OCc3c(C)noc3C)cc2)cc1S(=O)(=O)N1CCOCC1	none
COc1ccc(CNc2nc(-c3cccnc3)nn2C(=O)c2cccs2)cc1	ABCG2 inh 88 | ABCB1 single pt inactive | ABCG2 confirm inactive | IgMXP3 fluor inactive | CCRF-Adr fluor inactive
COc1cccc(/C=C(/C(=O)OCC(=O)NC2CCCC(C)C2C)c2ccccc2)c1 (configuration not stated)	none (no result: Redox H2O2 prof) | ABCB1 single pt inactive | ABCG2 confirm inactive | IgMXP3 fluor inactive | CCRF-Adr fluor inactive
COc1ccc(CCNCC2C(Oc3ccc(Cl)cc3)C(=O)N2c2ccccc2C)cc1OC (configuration not stated)	ABCB1 inh 53 (no result: Measles CPE) | ABCB1 single pt inactive | ABCG2 confirm inactive | IgMXP3 fluor inactive | CCRF-Adr fluor inactive
CCOc1nc(Nc2ccc(OC)c(Cl)c2)nc(OCC)n1	none
Cc1ccc(CNC(=S)Nc2cc(C)ccc2OC(F)F)cc1	none (no result: Measles CPE)
